Data reported in ChEMBL document CHEMBL2203173 (J Med Chem, 2012).
Active and inactive are the calls of the source. The rule behind the calls is not given here.

Experiments:
[1] = system: DMS-53; experiment: Antitumor activity against human DMS53 cells xenografted in BALB/c nu/nu mouse assessed as reduction of tumor volume at 6 mg/kg, iv administered for 5 days a week measured after 21 days (RVb = 922 94 mm'3); assay type: functional, organism-based; parameters: dose 6 mg/kg
How it was run: (§1)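 Nude mice bearing DMS-53 xenografts began dosing once tumors reached 100 mm3. Agents given iv by tail vein 5 days/week in vehicle of 30% propylene glycol/saline, with vehicle controls. Net tumor volume followed for 21 days. Mice sacrificed on day 21 and tumors excised and wet-weighed.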

[2] = system: DMS-53; experiment: Antitumor activity against human DMS53 cell xenografted BALB/c nu/nu mouse assessed as reduction in tumor volume at 10 mg/kg, po administered for 3 times a week measured after 20 days (reference value: 997 155 mm'3); assay type: functional, organism-based; parameters: dose 10 mg/kg
How it was run: (§2)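 DMS-53 xenograft nude mice gavaged 3 times/week with agent in 30% propylene glycol/saline or with vehicle alone. Net tumor volume followed for 20 days; the study ended when control tumors neared the 1000 mm3 ethical limit. Tumors excised and wet-weighed on day 20. n = 6–11 mice/condition, mean ± SD.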

[3] = system: DMS-53; experiment: Antitumor activity against human DMS53 cell xenografted BALB/c nu/nu mouse assessed as reduction in tumor volume at 7.5 mg/kg, po administered for 3 times a week measured after 20 days (reference value: 997 155 mm'3); assay type: functional, organism-based; parameters: dose 7.5 mg/kg; how it was run: as §2
[4] = system: DMS-53; experiment: Antitumor activity against human DMS53 cells xenografted in BALB/c nu/nu mouse assessed as reduction of tumor volume at 3 mg/kg, iv administered for 5 days a week measured after 21 days (RVb = 922 94 mm'3); assay type: functional, organism-based; parameters: dose 3 mg/kg; how it was run: as §1
[5] = system: SK-N-MC; experiment: Inhibition to 59Fe uptake from 59Fe-transferrin in human SK-N-MC cells at 25 uM after 3 hrs relative to Dp4eT
[6] = system: SK-N-MC; experiment: Antiproliferative activity at human SK-N-MC cells after 72 hrs by MTT assay; assay type: functional, cell-based
[7] = system: DMS-53; experiment: Antiproliferative activity at human DMS53 cells after 72 hrs by MTT assay; assay type: functional, cell-based; conditions: Homo sapiens, DMS-53, 72 h
[8] = system: A549; experiment: Antiproliferative activity at human A549 cells after 72 hrs by MTT assay; assay type: functional, cell-based; conditions: Homo sapiens, A549, 72 h
[9] = system: DMS-53; experiment: Antitumor activity against human DMS53 cells xenografted in BALB/c nu/nu mouse assessed as reduction in tumor weight at 4 mg/kg, iv administered for 5 days a week measured after 21 days (reference value: 0.830.11 g); assay type: functional, organism-based; parameters: dose 4 mg/kg; how it was run: as §1
[10] = system: DMS-53; experiment: Antitumor activity against human DMS53 cells xenografted in BALB/c nu/nu mouse assessed as reduction in tumor weight at 8 mg/kg, iv administered for 5 days per week measured after 21 days (reference value: 0.830.11 g); assay type: functional, organism-based; parameters: dose 8 mg/kg; how it was run: as §1
[11] = system: DMS-53; experiment: Antitumor activity against human DMS53 cells xenografted in BALB/c nu/nu mouse assessed as reduction of tumor volume at 4 mg/kg, iv administered for 5 days a week measured after 21 days (RVb = 922 94 mm'3); assay type: functional, organism-based; parameters: dose 4 mg/kg; how it was run: as §1
[12] = system: DMS-53; experiment: Antitumor activity against human DMS53 cells xenografted in BALB/c nu/nu mouse assessed as reduction of tumor volume at 8 mg/kg, iv administered for 5 days a week measured after 21 days (RVb = 922 94 mm'3); assay type: functional, organism-based; parameters: dose 8 mg/kg; how it was run: as §1
[13] = system: DMS-53; experiment: Antitumor activity against human DMS53 cell xenografted BALB/c nu/nu mouse assessed as reduction in tumor volume at 20 mg/kg, po administered for 3 times a week measured after 20 days (reference value: 997 155 mm'3); assay type: functional, organism-based; parameters: dose 20 mg/kg; how it was run: as §2
[14] = system: Mus musculus; experiment: Toxicity in BALB/c nu/nu mouse xenografted with human DMS53 cells assessed as hepatocellular fibrosis at 0.75 mg/kg, iv administered for 5 days a week measured after 21 days by hematoxylin and eosin staining method; assay type: organism-based, DMS-53; parameters: dose 0.75 mg/kg, route intravenous; conditions: in vivo, 504 h
How it was run: (§3)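 Nude mice with DMS-53 xenografts dosed by tail-vein iv injection in 30% propylene glycol/saline, starting at 100 mm3 tumour volume, 5 days/week for 21 days. Spleen, kidney, liver, heart, lungs and brain were stained with H&E, Perls' (Fe loading) and Gomori Trichrome (fibrosis) by standard methods, and an independent veterinary pathologist examined them.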

[15] = system: Mus musculus; experiment: Toxicity in BALB/c nu/nu mouse xenografted with human DMS53 cells assessed as change in hemoglobin level at 0.75 mg/kg, iv administered for 5 days a week measured after 21 days; assay type: organism-based, DMS-53; parameters: dose 0.75 mg/kg, route intravenous; conditions: in vivo, 504 h
How it was run: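 DMS-53 xenografts in nude mice; dosing started at 100 mm3 tumor volume. Agents given iv via tail vein, 5 days/week for 21 days, vehicle 30% propylene glycol/saline, vehicle-treated controls. Mice sacrificed day 21. Body and organ weights and hematological indices recorded. Spleen, kidney, liver, heart, lungs and brain were stained with H&E, Perls' and Gomori Trichrome and read by an independent veterinary pathologist.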

[16] = system: Mus musculus; experiment: Toxicity in BALB/c nu/nu mouse xenografted with human DMS53 cells assessed as hepatocellular necrosis at 0.75 mg/kg, iv administered for 5 days a week measured after 21 days by hematoxylin and eosin staining method; assay type: organism-based, DMS-53; parameters: dose 0.75 mg/kg, route intravenous; conditions: in vivo, 504 h; how it was run: as §3
[17] = system: Mus musculus; experiment: Toxicity in BALB/c nu/nu mouse xenografted with human DMS53 cells assessed as change in organ weight at 0.75 mg/kg, iv administered for 5 days a week measured after 21 days; assay type: organism-based, DMS-53; parameters: dose 0.75 mg/kg, route intravenous; conditions: in vivo, 504 h
How it was run: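 DMS-53 xenograft-bearing nude mice, treatment started at 100 mm3 tumour volume: iv tail-vein dosing in 30% propylene glycol/saline, 5 days/week for 21 days. Organs were weighed at sacrifice and compared with vehicle-control mice.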

[18] = system: Mus musculus; experiment: Toxicity in BALB/c nu/nu mouse xenografted with human DMS53 cells assessed as change in platelet count at 0.75 mg/kg, iv administered for 5 days a week measured after 21 days; assay type: organism-based, DMS-53; parameters: dose 0.75 mg/kg, route intravenous; conditions: in vivo, 504 h
How it was run: (§4)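 Nude mice carrying DMS-53 xenografts (treatment from 100 mm3) received iv tail-vein doses in 30% propylene glycol/saline, 5 days/week for 21 days. Hematological indices (RBC, hemoglobin, hematocrit, reticulocytes, WBC, platelets) were then compared with vehicle controls.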

[19] = system: SK-N-MC; experiment: Inhibition to 59Fe uptake from 59Fe-transferrin in human SK-N-MC cells at 25 uM after 3 hrs; assay type: functional; parameters: scale not given: the % may be the effect or the level left
How it was run: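 SK-N-MC cells labeled with 59Fe-transferrin (0.75 μM) for 3 h/37 °C with or without chelators (25 μM). Cells washed four times on ice with ice-cold PBS. Internalized 59Fe separated with Pronase (1 mg/mL) and expressed as % of control. Mean ± SD of three experiments.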

[20] = system: MRC5; experiment: Antiproliferative activity at human MRC5 cells after 72 hrs by MTT assay; assay type: functional, cell-based; conditions: MRC5, 72 h
[21] = system: Mus musculus; experiment: Toxicity in BALB/c nu/nu mouse xenografted with human DMS53 cells assessed as vacuolation at 0.75 mg/kg, iv administered for 5 days a week measured after 21 days by hematoxylin and eosin staining method; assay type: organism-based, DMS-53; parameters: dose 0.75 mg/kg, route intravenous; conditions: in vivo, 504 h; how it was run: as §3
[22] = system: SK-N-MC; experiment: Induction of 59Fe mobilization in human SK-N-MC cells at 25 uM after 3 hrs by gamma-scintillation counter; assay type: functional
How it was run: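 SK-N-MC cells prelabeled with 59Fe-transferrin (0.75 μM) for 3 h/37 °C, then washed four times on ice with ice-cold PBS. Cells reincubated with or without chelators (25 μM) for 3 h/37 °C. Released 59Fe given as % of cellular 59Fe. Mean ± SD of three experiments.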

[23] = system: Mus musculus; experiment: Toxicity in human DMS53 cells xenografted BALB/c nu/nu mouse assessed as body weight change at 0.75 mg/kg, iv administered for 5 days a week measured after 21 days; assay type: organism-based, DMS-53; parameters: dose 0.75 mg/kg, route intravenous; conditions: in vivo, 504 h
How it was run: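 Body weights of DMS-53 xenograft-bearing nude mice were followed over 21 days of iv tail-vein dosing, 5 days/week, in 30% propylene glycol/saline, beginning at 100 mm3 tumour volume. Values are the average body weight per group.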

[24] = system: DMS-53; experiment: Antitumor activity against human DMS53 cells xenografted BALB/c nu/nu mouse assessed as reduction of tumor volume at 0.75 mg/kg, iv administered for 5 days a week measured after 21 days (RVb = 922 94 mm'3); assay type: functional, organism-based; parameters: dose 0.75 mg/kg; how it was run: as §1
[25] = system: Mus musculus; experiment: Toxicity in BALB/c nu/nu mouse xenografted with human DMS53 cells assessed as change in reticulocyte count at 0.75 mg/kg, iv administered for 5 days a week measured after 21 days; assay type: organism-based, DMS-53; parameters: dose 0.75 mg/kg, route intravenous; conditions: in vivo, 504 h; how it was run: as §4
[26] = system: Mus musculus; experiment: Toxicity in BALB/c nu/nu mouse xenografted with human DMS53 cells assessed as change in lungs histology at 0.75 mg/kg, iv administered for 5 days a week measured after 21 days by hematoxylin and eosin staining method; assay type: organism-based, DMS-53; parameters: dose 0.75 mg/kg, route intravenous; conditions: in vivo, 504 h
How it was run: (§5)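 DMS-53 xenograft nude mice, dosed from 100 mm3 tumor volume. Reference chelator given iv via tail vein as the base form, 5 days/week for 21 days, vehicle 30% propylene glycol/saline. Organs taken at sacrifice on day 21, stained with H&E, Perls' and Gomori Trichrome, and examined by an independent veterinary pathologist.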

[27] = system: Mus musculus; experiment: Toxicity in BALB/c nu/nu mouse xenografted with human DMS53 cells assessed as change in RBC count at 0.75 mg/kg, iv administered for 5 days a week measured after 21 days; assay type: organism-based, DMS-53; parameters: dose 0.75 mg/kg, route intravenous; conditions: in vivo, 504 h
[28] = system: Mus musculus; experiment: Toxicity in BALB/c nu/nu mouse xenografted with human DMS53 cells assessed as hepatocellular necrosis at 3 mg/kg, iv administered for 5 days a week measured after 21 days by hematoxylin and eosin staining method; assay type: organism-based, DMS-53; parameters: dose 3 mg/kg, route intravenous; conditions: in vivo, 504 h; how it was run: as §3
[29] = system: Mus musculus; experiment: Toxicity in BALB/c nu/nu mouse xenografted with human DMS53 cells assessed as change in hematopoetic cells in splenic red pulp at 0.75 mg/kg, iv administered for 5 days a week measured after 21 days by hematoxylin and eosin staining method; assay type: organism-based, DMS-53; parameters: dose 0.75 mg/kg, route intravenous; conditions: in vivo, 504 h; how it was run: as §5
[30] = system: Mus musculus; experiment: Toxicity in BALB/c nu/nu mouse xenografted with human DMS53 cells assessed as change in brain histology at 0.75 mg/kg, iv administered for 5 days a week measured after 21 days by hematoxylin and eosin staining method; assay type: organism-based, DMS-53; parameters: dose 0.75 mg/kg, route intravenous; conditions: in vivo, 504 h; how it was run: as §5
[31] = system: Mus musculus; experiment: Toxicity in BALB/c nu/nu mouse xenografted with human DMS53 cells assessed as cardiac fibrosis at 0.75 mg/kg, iv administered for 5 days a week measured after 21 days by […]; assay type: organism-based, Heart, DMS-53; parameters: dose 0.75 mg/kg, route intravenous; conditions: in vivo, 504 h
How it was run: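 DMS-53 xenograft nude mice given agents iv by tail vein 5 days/week in 30% propylene glycol/saline for 21 days. At sacrifice, heart sections were stained with Gomori Trichrome to detect fibrosis. Spleen, kidney, liver, heart, lungs and brain were also stained with H&E and Perls' and examined by an independent veterinary pathologist.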

## CCN(C)C(=S)NN=C(c1ccccn1)c1ccccn1
[1]
  Activity: Active
[2]
  Activity: Active
[3]
  Activity: Active
[4]
  Activity: Active

## CCN(CC)C(=S)NN=C(c1ccccn1)c1ccccn1
[5]
  Ratio: 2
[6]
  IC50: 5 nM

## CN(C(=S)NN=C(c1ccccn1)c1ccccn1)c1ccccc1
[6]
  IC50: 6 nM

## Nc1ccn([C@@H]2O[C@H](CO)[C@@H](O)C2(F)F)c(=O)n1 [GEMCITABINE]
[7]
  IC50: 9 nM
[8]
  IC50: 20 nM

## CN(C(=S)NN=C(c1ccccn1)c1ccccn1)C1CCCCC1
[9]
  Activity: Active
[10]
  Activity: Active
[11]
  Activity: Active
[12]
  Activity: Active
[2]
  Activity: Active
[13]
  Activity: Active

## CCN(C(=S)NN=C(c1ccccn1)c1ccccn1)c1ccccc1
[6]
  IC50: 10 nM

## CN(C)C(=S)NN=C(c1ccccn1)c1ccccn1
[14]
  Activity: Non-toxic
[15]
  Activity: Non-toxic
[16]
  Activity: Non-toxic
[17]
  Activity: Non-toxic
[18]
  Activity: Non-toxic
[7]
  IC50: 10 nM
[19]
  Activity: 3.5%
[20]
  IC50: > 10000 nM
[21]
  Activity: Toxic
[8]
  IC50: 20 nM
[22]
  Activity: 45%
[23]
  Activity: Non-toxic
[24]
  Activity: Active
[25]
  Activity: Non-toxic
[26]
  Activity: Non-toxic
[27]
  Activity: Non-toxic
[28]
  Activity: Non-toxic
[29]
  Activity: Non-toxic
[30]
  Activity: Non-toxic
[31]
  Activity: Toxic
